High-throughput results deposited in PubChem BioAssay by several laboratories.
PTEN del growth: PTEN-deleted cell growth suppression | 140,000 tested, 1.2% active | viability, % at 10 µM | HCT116 PTEN-null viability, CellTiter-Glo, 60 h; hits give low values;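 active means viability at or below a set limit, 4 SD under the median of all tested compounds, cut at about 3.7% in these data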;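 further: PTEN knockout HCT116 line with beta catenin targeted HCT116 as companion control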
TNAP act hiacc: activators of human TNAP at high phosphate acceptor concentration; purified TNAP, CDP-star luminescence, 1 M DEA, 30 min; hits give high values; 0 = EDTA background, 1 = DMSO-only activity; activation factor at 20 µM; 200,000 tested, under 10 active; AID 1136;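 active means activation factor at least 2 at 20 µM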
Target sequence (P05186 whole entry, looked up): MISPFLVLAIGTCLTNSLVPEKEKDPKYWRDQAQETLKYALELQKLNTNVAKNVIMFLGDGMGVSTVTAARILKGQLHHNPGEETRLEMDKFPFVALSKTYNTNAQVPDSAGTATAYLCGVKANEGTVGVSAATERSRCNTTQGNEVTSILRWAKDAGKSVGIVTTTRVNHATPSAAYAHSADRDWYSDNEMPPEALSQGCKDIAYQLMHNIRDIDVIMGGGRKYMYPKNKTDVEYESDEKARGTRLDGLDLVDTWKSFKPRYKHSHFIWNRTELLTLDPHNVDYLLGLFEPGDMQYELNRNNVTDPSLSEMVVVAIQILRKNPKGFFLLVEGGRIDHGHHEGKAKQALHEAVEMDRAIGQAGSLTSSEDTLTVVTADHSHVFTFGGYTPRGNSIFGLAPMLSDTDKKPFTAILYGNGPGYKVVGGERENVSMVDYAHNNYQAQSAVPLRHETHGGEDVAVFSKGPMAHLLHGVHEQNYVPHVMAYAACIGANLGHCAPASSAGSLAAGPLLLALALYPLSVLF
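Dosing: 20 µM single point. System: human TNAP. Amount: TNAP 1/800 final. Incubation: 30 min, room temperature. Read-out: TNAP activation factor scaled between EDTA and DMSO control wells. Signal: luminescence from CDP-star hydrolysis. Medium: 1 M DEA, pH 9.8, Mg2+, Zn2+. Control set: EDTA negative control, DMSO positive control.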
bCat KO growth: beta-catenin-lacking colon tumor cell growth suppression. viability, % at 10 µM. HCT116 beta-catenin knockout viability, CellTiter-Glo, 60 h; hits give low values. 140,000 tested, 1.5% active;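 active means viability at or under a set limit, the compound median less 4 SD, cut at about 6% in these data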;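 further: 0% = Hyamine 1622 control at 20 µM and 100% = untreated cell control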
TNAP inh noacc: inhibitors of human TNAP without phosphate acceptor | P05186 | purified TNAP, CDP-star luminescence, 30 min | inhibition, % at 20 µM | 200,000 tested, 0.26% active | AID 1012;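 active means tissue-nonspecific alkaline phosphatase inhibition above about 50% at 20 µM in the single-dose screen, limit read from the data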;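 further: 0% = DMSO negative control and 100% = EDTA positive control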
L major viab: inhibitors of Leishmania major promastigote growth; AID 1063; Leishmania major promastigotes, resazurin fluorescence viability; inhibition, % at 10 µM; 200,000 tested, 9% active; in the data active means inhibition above about 50%;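 further: promastigotes grown with compound for 44 hours at 28 °C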
TNAP inh hi DEA: TNAP (human) inhibition, high acceptor | purified TNAP, CDP-star luminescence, 1 M DEA | 200,000 tested, 0.03% active | AID 1135 | P05186 | inhibition, % at 20 µM;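 active means over 50% inhibition of tissue-nonspecific alkaline phosphatase at 20 µM in the single-dose screen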;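 further: plate controls were DMSO wells for no effect and EDTA-quenched wells as full inhibition for full effect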
Numbers without * were called inactive; . = no result given. The list is not random: actives were taken first. Their share in the collection is about 9.6%.

SMILES	PTEN del growth	TNAP act hiacc	bCat KO growth	TNAP inh noacc	L major viab	TNAP inh hi DEA
C=CCn1c(C)cc(C(=O)Cn2ncc(Cl)c(Cl)c2=O)c1C	1.4*	1	1.7*	-8	87*	-2
CNc1nc(Nc2ccc(Br)cc2)nc(N)c1[N+](=O)[O-]	84	1	82	4	50*	1
COc1cccc(NC(=O)CC2S/C(=N\S(=O)(=O)c3ccccc3)N(c3ccccc3)C2=O)c1 (stereo unspecified)	94	1	97	4	61*	-2
CCN(CC)C(=O)c1cccc2c1C(=O)c1ccccc1-2	97	1	94	-9	15	-1
O=c1[nH]c(=O)n([C@H]2C[C@H](O)[C@@H](CO)O2)cc1F	36	1	45	-8	82*	-4
O=C(NCc1ccco1)C1CCN(S(=O)(=O)Cc2ccccc2)CC1	0.5*	1	0.7*	-6	-7	-2
O=C(c1ccco1)N1CCN(S(=O)(=O)c2ccccc2[N+](=O)[O-])CC1	.	1	.	-2	-8	-4
Cc1ccc(C(=O)NCc2ccccc2)cc1Br	96	1	86	-8	12	-1
COc1cc(/C=N/Nc2nc(C)nc3c2cnn3-c2ccccc2)ccc1O	.	1	.	-101	23	-5
CCOC(=O)c1cccnc1SCC(=O)N(CC)c1cccc(C)c1	114	1	101	-6	91*	-5
Cc1cc(Cl)c(OCCCN2CCCCC2)c(Br)c1	66	1	62	-13	97*	2
C=CCc1ccc(OCCOCCNCCOC)c(OC)c1	95	1	102	-15	99*	-1
CCC(C)(C)n1nnnc1C(c1ccc2ncccc2c1)N1CCCC(C)C1 (stereo unspecified)	77	1.1	76	-6	8	-6
Cc1ccc(S(=O)(=O)NCc2ccc(C(=O)NCCN(Cc3ccccc3)C(C)C)cc2)cc1	.	1.1	.	-17	67*	-8
CCOC(=O)C(=Cc1ccc(F)cc1)C(=O)OCC	90	1.1	97	-4	7	-8
O=S(=O)(c1ccc(Cl)cc1)N1CCN(C2CCN(Cc3ccccc3)CC2)CC1	76	1	79	-8	99*	-3
COc1ccc(CN(Cc2cc3cccc(C)c3n3nnnc23)C(=O)N2CCOCC2)cc1	.	1	.	-5	22	-2
CN(Cc1ccccc1)C(=O)Cn1c(=O)oc2cc(S(=O)(=O)N3CCCC3)ccc21	79	1	93	-19	100*	-4
O=c1c2ccccc2[nH]c2ccccc12	97	1	81	2	29	1
CC(C)(C)NC(=O)Cn1c(SCC(N)=O)nc2ccccc21	99	1	101	-6	-4	-2
CNc1nc(N/N=C/c2cc3c(cc2[N+](=O)[O-])OCO3)nc(Nc2ccccc2)n1	.	1	.	-4	65*	4
CC(c1ccccc1)N1CCn2c(nc3cc(NC(=O)c4cccs4)ccc32)C1 (stereo unspecified)	65	1	77	0	99*	-1
CC(=O)Nc1ccccc1NC(=O)c1ccc(C)c(C)c1	.	1	.	-13	2	-4
O=C(O)c1ccc2c(c1)C(=O)N(c1cccc(S(=O)(=O)Nc3cccc(C(F)(F)F)c3)c1)C2=O	.	1	.	-6	-11	-4
COc1ccc(-c2nn(-c3ccccc3)cc2/C=N/NC(=S)NC(C)C)cc1OC	76	1	73	-65	61*	-4
SMILES	PTEN del growth	TNAP act hiacc	bCat KO growth	TNAP inh noacc	L major viab	TNAP inh hi DEA
CCOC(=O)c1c(NC(=O)c2ccccc2C)sc2c1CC(C)(C)OC2	70	1.1	73	-7	72*	-6
CC(C)Cc1nn2c(N)c(/C=C3\C=Nc4ccccc43)c(=O)nc2s1	.	0.8	.	83*	14	17
O=C(Nc1ccc(Cl)cc1)c1cnc(-c2ccccc2)nc1-c1ccccc1	2.7*	1	0.9*	-3	-11	0
CCOCCCNC(=S)N1CCC(C(=O)c2ccc3c(c2)OCCO3)CC1	.	1	.	-4	17	2
CCOc1cc(Cl)c(S(=O)(=O)NCc2ccccn2)cc1Cl	99	1.1	87	-7	99*	-6
NC(=O)c1ccsc1NC(=O)c1ccc(S(=O)(=O)N2CCCC2)cc1	.	1	.	-15	56*	-2
